Screens (PubChem BioAssay)
Compounds with a hit are over-represented: about 3.1% of the library has one in this group of screens.
ADAM17 inh = ADAM17 inhibitors, primary screen, biochemical, QFRET; Disintegrin and metalloproteinase domain-containing protein 17 (Homo sapiens), P78536; recombinant ADAM17, EDANS/DABCYL FRET peptide cleavage; inhibition, % at 6.95 µM; actives 0.83% (n = 370,000); AID 720648, 2013;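 active means inhibition above the mean of compounds lying between control limits plus 3 SD, set per campaign, cut at about 8.5% in these data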
Lipid droplet = inhibitors of hepatocyte lipid droplet formation, primary screen, imaging, high-throughput imaging, BODIPY stain. AML12 mouse hepatocytes, oleate lipid droplets. inhibition, % at 6.5 µM. actives 0.4% (n = 240,000);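 active means lipid droplet intensity inhibited by at least 50%, with more than 500 cells counted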
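Technique: fluorescence imaging, 20x objective, two fields per well / Assay system: AML12 hepatocytes (mouse) / Measure: % inhibition of lipid droplet signal / Doses: 6.5 µM single-point dosing / Incubation: overnight exposure / Reagent: 100 µM oleic acid challenge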
MPTP block = mitochondrial permeability transition pore inhibitors, primary screen, biochemical, isolated mouse mitochondria, absorbance | Ca2+ swelling absorbance, 30 min | inhibition, % at 10 µM | actives 1.4% (n = 360,000) | AID 602449, 2012;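 active means inhibition of 50% or more, scaled per plate between neutral and stimulator controls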
aDG glyco act = activators of alpha-DG glycosylation, primary screen, uHTS, Pro5-aDG cells, AlphaScreen; activation, % at 10 µM; alpha-DG glycosylation AlphaScreen (IIH6); 0% Pro5, 100% B10-LARGE cell signal; actives 0.22% (n = 360,000); AID 624168, 2012;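 active means activation of at least 8% versus controls, or a plate z-score of at least 8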;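 further: Pro5 are CHO cells carrying HIG-tagged alpha-DG that lacks glycosylation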
ADAM10 inh = human ADAM10 inhibitors, primary screen, biochemical, QFRET, HTS. Disintegrin and metalloproteinase domain-containing protein 10 (Homo sapiens), O14672. recombinant ADAM10, EDANS/DABCYL FRET peptide cleavage, 3 h. inhibition, % at 7 µM. actives 0.62% (n = 370,000). AID 720582, 2013;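 active means inhibition above a per-campaign cutoff equal to the mean of compounds falling between control-based bounds plus 3 SD, cut at about 20% in these data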
Target sequence (O14672 214-748 limits assumed): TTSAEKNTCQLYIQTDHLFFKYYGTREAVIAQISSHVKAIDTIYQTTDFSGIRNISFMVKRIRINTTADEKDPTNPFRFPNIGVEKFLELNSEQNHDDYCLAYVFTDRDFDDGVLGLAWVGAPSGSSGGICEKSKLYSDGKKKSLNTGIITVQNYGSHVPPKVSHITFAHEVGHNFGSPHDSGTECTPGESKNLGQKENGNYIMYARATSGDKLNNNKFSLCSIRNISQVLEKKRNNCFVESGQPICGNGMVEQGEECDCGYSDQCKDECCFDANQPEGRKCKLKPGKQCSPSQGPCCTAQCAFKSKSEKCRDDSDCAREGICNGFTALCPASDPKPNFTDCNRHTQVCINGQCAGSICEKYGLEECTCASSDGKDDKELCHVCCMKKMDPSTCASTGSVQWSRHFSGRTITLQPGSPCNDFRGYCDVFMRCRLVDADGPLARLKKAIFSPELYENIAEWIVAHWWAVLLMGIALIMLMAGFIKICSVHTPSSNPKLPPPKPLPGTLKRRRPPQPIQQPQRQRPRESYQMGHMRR
V-ATPase pHluor = regulators of yeast V-ATPase proton pumping, primary screen, pHLuorin cytosolic pH fluorescence | S. cerevisiae | response, % at 10 µM | actives 0.37% (n = 350,000); in the data active means response mostly above about 7.3%, no sharp cut-off; inactive means mostly below about 5.4%; further: actives read high
MPTP counter = fluorescence retest of MPTP screen hits in isolated mitochondria, single concentration | actives 78% (n = 5,000) | shares compounds with MPTP block | membrane potential, Rhodamine 123 fluorescence | AID 624504, 2012 | inhibition, % at 10 µM; in the data active means inhibition above about 22%
MPTP swell DR = mitochondrial permeability transition pore inhibitors, dose response, biochemical, absorbance, uHTS hits. shares compounds with MPTP block. isolated mitochondria swelling. IC50, µM. actives 58% (n = 780). AID 651561, 2012; in the data active means IC50 below about 20 µM
MPTP cs DR = fluorescent counter-screen in isolated mitochondria, dose response, counter-screen for MPTP inhibitor project, biochemical, fluorescence, uHTS hits; AID 651564, 2012; shares compounds with MPTP block; actives 49% (n = 780); isolated mitochondria counterscreen, fluorescence read-out; IC50, µM; in the data active means IC50 below about 80 µM
aDG glyco conf = alpha-DG glycosylation enhancers, retest, confirmation, single concentration, Pro5-aDG cells; shares compounds with aDG glyco act; IIH6 AlphaLISA; scaled to LARGE-overexpressing B10 cells as 100%; actives 17% (n = 600); activation, % at 10 µM (by protocol); AID 651671, 2012;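 active means activation of at least 7% in one or more replicates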;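 further: cells exposed to compound for two days before detection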
ADAM10 confirm = human ADAM10 inhibitors, confirmation, biochemical, QFRET, triplicate | actives 1% (n = 2,100) | inhibition, % at 6.95 µM | shares compounds with ADAM10 inh | ADAM10 QFRET peptide cleavage, EDANS fluorescence;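 active means inhibition above about 20% chosen separately for each screening run, limit read from the data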
ADAM17 ctr = ADAM17 inhibitors, counter-screen for ADAM10 exosite inhibitor project, biochemical, QFRET, high throughput. inhibition, % at 6.95 µM. ADAM17 QFRET peptide cleavage, EDANS fluorescence. actives 0.5% (n = 2,100). shares compounds with ADAM10 inh;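 active means mean triplicate inhibition above the solvent-only control wells' mean plus 3 SD, cut at about 12% in these data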
ADAM10 counter = ADAM10 inhibitors, counter-screen for ADAM17 exosite inhibitor project, biochemical, FRET, human ADAM10; recombinant ADAM10, EDANS/DABCYL FRET peptide cleavage, 3 h; actives 47% (n = 2,900); shares compounds with ADAM17 inh; inhibition, % at 6.95 µM;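 active means mean inhibition over the triplicate runs exceeds the activity threshold set in the earlier primary screen, cut at about 20% in these data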
ADAM17 confirm = ADAM17 inhibitors, hit retest, confirmation, biochemical, QFRET peptide cleavage. recombinant ADAM17, EDANS/DABCYL QFRET peptide cleavage. inhibition, % at 6.95 µM. shares compounds with ADAM17 inh. actives 65% (n = 2,900);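 active means mean inhibition across replicates above the hit cutoff set in the primary screen, cut at about 8.5% in these data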
Large screens that a line does not name were inactive (follow-up assays come after a bar, where shown).

CN1CCN(c2ccc(CNS(=O)(=O)Cc3cccc(C(F)(F)F)c3)cc2)CC1	MPTP block 83.8 (no result: Lipid droplet) | MPTP counter 85.6
O=[N+]([O-])c1ccc(C2=NN(CCO)C(=Nc3ccc(OC(F)(F)F)cc3)SC2)cc1	ADAM17 inh 12.0, MPTP block 54.3 | MPTP counter 52.5 | ADAM10 counter 32.0 | ADAM17 confirm 17.9
O=C(CCSCc1ccc(Cl)cc1)NCCc1ccccc1	none
CCOC(=O)N1CCN(C(=O)C[C@H]2C[C@@]3(C(=O)OC)C(=C[C@H](C(C)C)O[C@@H]3C3CC3)N(Cc3ccc4c(c3)OCO4)C2=O)CC1	none (no result: Lipid droplet, MPTP block, aDG glyco act, V-ATPase pHluor)
CC(C)[C@H](NC(=O)OC(C)(C)C)c1nnc(SCC(=O)Nc2ccc(Br)cc2)o1	MPTP block 82 | MPTP counter 53
CC(C)[C@H](NC(=O)c1ccccc1)C(=O)N1CCC[C@H]1C(=O)NCc1ccccc1	none (no result: Lipid droplet, MPTP block, aDG glyco act, V-ATPase pHluor)
NC1=[N+](Cc2ccccc2)C(Cc2ccccc2)C2C(=C3CCCCC3n3c(=O)n(-c4ccccc4)c(=O)n32)N1 (stereo unspecified)	none (no result: Lipid droplet, MPTP block, aDG glyco act, V-ATPase pHluor)
CN1/C(=C/C=C/c2n(C)c3cc([N+](=O)[O-])c([N+](=O)[O-])cc3[n+]2C)C(C)(C)c2ccccc21	ADAM17 inh 9.9, MPTP block 80.8 (no result: Lipid droplet) | MPTP counter inactive | MPTP swell DR inactive | MPTP cs DR <2.5 | ADAM10 counter inactive | ADAM17 confirm inactive
CSc1nc2ccc(NS(=O)(=O)c3cccc(Cl)c3Cl)cc2s1	ADAM17 inh 9.7, MPTP block 59.7 | MPTP counter 64.5 | ADAM10 counter inactive | ADAM17 confirm 10.1
CN1C(C(=O)Nc2ccc(OC(F)(F)F)cc2)=CC(c2cccs2)=NS1(=O)=O	ADAM17 inh 13.3, MPTP block 74.5, ADAM10 inh 25.6 | MPTP counter 84.1 | ADAM10 confirm inactive | ADAM17 ctr inactive | ADAM10 counter 22.3 | ADAM17 confirm 16.3
N#CCC(CNc1ncc(C(F)(F)F)cc1Cl)OC(=O)c1c(F)cccc1F (stereo unspecified)	none (no result: Lipid droplet)
CCc1ccc(NC(=O)C2CCN(S(=O)(=O)c3ccc4c(c3)NC(=O)C(C)S4)CC2)cc1 (stereo unspecified)	ADAM17 inh 13.6, MPTP block 97.5, ADAM10 inh 25.6 | MPTP counter 97.2 | ADAM10 confirm inactive | ADAM17 ctr inactive | ADAM10 counter 21.4 | ADAM17 confirm 11.2
